# Reference: ChEMBL document CHEMBL1132994, “Synthesis and anticonvulsant and neurotoxic properties of substituted N-phenyl derivatives of the phthalimide pharmacophore” (J Med Chem, 2000)
# “And” between values parts separate entries of the source, which are not always exact repeats. Equal entries are not always repeated. The source made the active and inactive calls. No cut-off for these calls is given here.
# Key:
# [1] = test system: Rattus norvegicus; experiment: Anticonvulsant activity was measured in rats through seizures induced by maximal electroshock (MES) tests by oral administration of drug after 4 hours.; format: functional
# How it was run: (§1)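 Rats given a single oral dose of 30 or 50 mg/kg, depending on compound; MES protection scored at 15, 30, 60, 120 and 240 min. Activity graded by fraction of animals protected (0-25%, 25-50%, 50-75%, 75-100%); neurotoxicity monitored at the same time points.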
# [2] = dose eliciting minimal neurological toxicity in 50% of animals.; format: organism-based; conditions: rat, in vivo
# [3] = test system: Mus musculus; experiment: Anticonvulsant activity in mice through seizures induced by maximal electroshock (MES) tests after ip administration at a concentration of 300 mg/kg after 4 hours; active; format: functional, organism-based; parameters: dose 300 mg/kg
# [4] = test system: Mus musculus; experiment: Neurotoxicity determined by rotarod test after intraperitoneal administration at a concentration of 300 mg/kg after 4 hours; Inactive; format: functional, organism-based; parameters: dose 300 mg/kg
# [5] = test system: Mus musculus; experiment: Anticonvulsant activity in mice through seizures induced by subcutaneous pentylenetetrazole (scPTZ) tests after ip administration at a concentration of 300 mg/kg after 4 hours; Inactive; format: functional, organism-based; parameters: dose 300 mg/kg
# [6] = test system: Rattus norvegicus; experiment: Anticonvulsant activity was measured in rats through seizures induced by maximal electroshock (MES) tests by oral administration of drug after 2 hours.; format: functional; how it was run: as §1
# [7] = test system: Rattus norvegicus; experiment: Effective dose required to assure anticonvulsant protection in 50% of rats dosed orally by scPTZ test.; format: functional; conditions: po
# How it was run: (§2)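 Rats dosed orally; ED50 is the dose giving anticonvulsant protection in 50% of animals in the MES or scPtz test. TD50 is the minimal neurotoxic dose in 50% of animals. Time to peak effect was also determined.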
# [8] = test system: Mus musculus; experiment: Anticonvulsant activity in mice through seizures induced by maximal electroshock (MES) tests after intraperitoneal administration at a concentration of 100 mg/kg after 30 min; active; format: functional, organism-based; parameters: dose 100 mg/kg
# [9] = test system: Mus musculus; experiment: Anticonvulsant activity in mice through seizures induced by subcutaneous pentylenetetrazole (scPTZ) tests after ip administration at a concentration of 300 mg/kg after 30 min; Inactive; format: functional, organism-based; parameters: dose 300 mg/kg
# [10] = test system: Rattus norvegicus; experiment: Anticonvulsant activity was measured in rats through seizures induced by maximal electroshock (MES) tests by oral administration of drug after 15 minutes.; format: functional; how it was run: as §1
# [11] = test system: Mus musculus; experiment: Neurotoxicity by rotarod test after intraperitoneal administration at a concentration of 300 mg/kg after 30 minutes; active; format: functional, organism-based; parameters: dose 300 mg/kg
# [12] = test system: Rattus norvegicus; experiment: Anticonvulsant activity was measured in rats through seizures induced by maximal electroshock (MES) tests by oral administration of drug after 1 hour.; format: functional; how it was run: as §1
# [13] = test system: Rattus norvegicus; experiment: Anticonvulsant activity was measured in rats through seizures induced by maximal electroshock (MES) tests by oral administration of drug after 30 minutes.; format: functional; how it was run: as §1
# [14] = test system: Mus musculus; experiment: Anticonvulsant activity in mice through seizures induced by maximal electroshock (MES) tests after ip administration at a concentration of 300 mg/kg after 4 hours; Inactive; format: functional, organism-based; parameters: dose 300 mg/kg
# [15] = species on record: Mus musculus; experiment: Current response was measured on 1 uM GABA at 100 uM concentration on 10 isolated mouse cortical neurons.; format: functional
# [16] = species on record: Mus musculus; experiment: Current response was measured from -90 mV depolarizing voltage steps at 100 uM concentration on 5 N1E-115 neuroblastoma cells.; format: functional
# How it was run: (§3)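 Differentiated N1E-115 cells (3-5 days in 2.5% FCS, 2% DMSO), whole-cell clamped at -70 mV at room temperature. Bath had Cd2+ and TEA to block Ca2+ and K+ channels. Na+ currents evoked by steps from -80 to +60 mV after 90 ms prepulses to -90 or -60 mV, measured 1-2 min into compound exposure; reported as % of control.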
# [17] = species on record: Mus musculus; experiment: Current response was measured on 1 uM GABA at 30 uM concentration on 6 isolated mouse cortical neurons.; format: functional
# [18] = test system: Mus musculus; experiment: Anticonvulsant activity in mice through seizures induced by subcutaneous pentylenetetrazole (scPTZ) tests after ip administration at a concentration of 300 mg/kg after 4 hours; active; format: functional, organism-based; parameters: dose 300 mg/kg
# [19] = species on record: Mus musculus; experiment: Current response was measured from -60 mV depolarizing voltage steps at 100 uM concentration on 3 N1E-115 neuroblastoma cells.; format: functional; how it was run: as §3
# [20] = test system: Mus musculus; experiment: Neurotoxicity by rotarod test after intraperitoneal administration at a concentration of 300 mg/kg after 30 minutes; Inactive; format: functional, organism-based; parameters: dose 300 mg/kg
# [21] = test system: Mus musculus; experiment: Anticonvulsant activity in mice through seizures induced by maximal electroshock (MES) tests after ip administration at a concentration of 100 mg/kg after 30 min; active; format: functional, organism-based; parameters: dose 100 mg/kg
# [22] = test system: Rattus norvegicus; experiment: (§4) Toxicity screening in rats dosed orally with the compound; No toxicity; format: organism-based; conditions: in vivo, po
# [23] = species on record: Mus musculus; experiment: Current response was measured on 100 uM kainate at 100 uM concentration on 7 isolated mouse cortical neurons.; format: functional
# How it was run: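 Cultured mouse fetal cortical neurons, whole-cell clamped at -60 mV and 23 °C. Bath had 1 µM glycine, 10 µM picrotoxin, strychnine and tetrodotoxin. Currents evoked by 100 µM kainate pulses with and without 100 µM compound via rapid perfusion; expressed as % of control, mean ± SEM, Student's t-test.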
# [24] = test system: Mus musculus; experiment: Anticonvulsant activity in mice through seizures induced by sc pentylenetetrazole (intraperitoneal administration at a concentration of 300 mg/kg after 30 min; active; format: functional, organism-based; parameters: dose 300 mg/kg
# [25] = species on record: Mus musculus; experiment: Current response was measured on 1 uM GABA at 10 uM concentration on 5 isolated mouse cortical neurons.; format: functional
# [26] = test system: Rattus norvegicus; experiment: Effective dose required to assure anticonvulsant protection in 50% of rats dosed orally by MES test.; format: functional; conditions: po; how it was run: as §2
# [27] = test system: Mus musculus; experiment: Neurotoxicity by rotarod test after intraperitoneal administration at a concentration of 300 mg/kg after 30 minutes; Active; format: functional, organism-based; parameters: dose 300 mg/kg
# [28] = test system: Mus musculus; experiment: Anticonvulsant activity in mice through seizures induced by sc pentylenetetrazole (intraperitoneal administration at a concentration of 300 mg/kg after 4 hours; Inactive; format: functional, organism-based; parameters: dose 300 mg/kg
# [29] = test system: Rattus norvegicus; experiment: Anticonvulsant activity was measured in rats through seizures induced by maximal electroshock (MES) tests by oral administration of drug at a concentration of 30 mg/kg after 15 minutes.; format: functional; how it was run: as §1
# [30] = test system: Rattus norvegicus; experiment: Anticonvulsant activity was measured in rats through seizures induced by maximal electroshock (MES) tests by oral administration of drug at a concentration of 30 mg/kg after 2 hours.; format: functional; how it was run: as §1
# [31] = test system: Rattus norvegicus; experiment: Anticonvulsant activity in rats through seizures induced by maximal electroshock (MES) tests after oral administration at a concentration of 30 mg/kg after 1 hour.; format: functional; how it was run: as §1
# [32] = test system: Mus musculus; experiment: Neurotoxicity by rotarod test after intraperitoneal administration at a concentration of 300 mg/kg after 4 hours; Active; format: functional, organism-based; parameters: dose 300 mg/kg
# [33] = test system: Mus musculus; experiment: Anticonvulsant activity in mice through seizures induced by subcutaneous pentylenetetrazole (scPTZ) tests after ip administration at a concentration of 300 mg/kg after 30 min; Active; format: functional, organism-based; parameters: dose 300 mg/kg
# [34] = test system: Rattus norvegicus; experiment: as §4; format: functional, organism-based
# How it was run: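 Rats given a single oral dose of 30 or 50 mg/kg, depending on compound. Minimal neurotoxicity was scored at 15, 30, 60, 120 and 240 min after dosing, alongside the MES test. Scores are graded by the percentage of animals affected.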
# [35] = test system: Mus musculus; experiment: Anticonvulsant activity in mice through seizures induced by maximal electroshock (MES) tests after ip administration at a concentration of 100 mg/kg after 30 min; Active; format: functional, organism-based; parameters: dose 100 mg/kg
# [36] = test system: Mus musculus; experiment: Anticonvulsant activity in mice through seizures induced by maximal electroshock (MES) tests after ip administration at a concentration of 300 mg/kg after 4 hours; Active; format: functional, organism-based; parameters: dose 300 mg/kg
# [37] = test system: Rattus norvegicus; experiment: Anticonvulsant activity was measured in rats through seizures induced by maximal electroshock (MES) tests by oral administration of drug at a concentration of 30 mg/kg after 30 minutes.; format: functional; how it was run: as §1
# [38] = test system: Rattus norvegicus; experiment: Anticonvulsant activity in rats through seizures induced by maximal electroshock (MES) tests by oral administration of drug at a concentration of 30 mg/kg after 30 minutes; format: functional; how it was run: as §1
# [39] = test system: Mus musculus; experiment: Neurotoxicity by rotarod test after ip administration at a concentration of 300 mg/kg after 30 minutes; Active; format: functional, organism-based; parameters: dose 300 mg/kg
# [40] = test system: Mus musculus; experiment: Anticonvulsant activity in mice through seizures induced by subcutaneous pentylenetetrazole (scPTZ) test after ip administration at a concentration of 300 mg/kg after 30 min; Inactive; format: functional, organism-based; parameters: dose 300 mg/kg
# [41] = test system: Rattus norvegicus; experiment: Anticonvulsant activity in rats through seizures induced by maximal electroshock (MES) tests by oral administration of drug at a concentration of 30 mg/kg after 15 minutes; No activity; format: functional, organism-based; parameters: dose 30 mg/kg; how it was run: as §1
structure (smiles),measurement,setting,value
O=C1NC(=O)C(c2ccccc2)(c2ccccc2)N1 [PHENYTOIN],Activity in animals,[1],25%
same,TD50,[2],> 3000 mg/kg
same,Activity,[3],Active
same,Activity,[4],inactive
same,Activity,[5],inactive
same,Activity in animals,[6],100%
same,ED50,[7],> 800 mg/kg
same,Activity,[8],Active
same,Activity,[9],inactive
same,Activity in animals,[10],100%
same,Activity,[11],Active
same,Activity in animals,[12],100%
same,Activity in animals,[13],100%
Nc1ccc(N2C(=O)c3ccccc3C2=O)c(Cl)c1,Activity in animals,[1],100%
same,Activity,[14],inactive
same,Response,[15],118%
same,TD50,[2],> 500 mg/kg
same,Activity,[4],inactive
same,Response,[16],62%
same,Response,[17],142%
same,Activity in animals,[6],100%
same,ED50,[7],> 250 mg/kg
same,Activity,[18],Active
same,Response,[19],49%
same,Activity,[20],inactive
same,Activity,[21],Active
same,Toxicity,[22],No toxicity
same,Response,[23],74%
same,Activity,[24],Active
same,Activity in animals,[10],75%
same,Response,[25],174% and 99%
same,ED50,[26],5.7 mg/kg
same,Activity in animals,[12],100%
same,Activity in animals,[13],100%
Nc1cccc(N2C(=O)c3ccccc3C2=O)c1,Activity in animals,[1],100%
same,Activity,[27],Active
same,Activity,[28],inactive
same,Activity in animals,[29],50%
same,Activity in animals,[30],75%
same,Activity in animals,[31],75%
same,Activity,[32],Active
same,Activity,[33],Active
same,Toxicity,[34],Not toxic
same,Activity,[35],Active
same,Activity,[36],Active
same,Activity in animals,[37],100%
Nc1ccc(N2C(=O)c3ccccc3C2=O)cc1,Activity in animals,[1],25%
same,Activity,[14],inactive
same,Activity in animals,[38],25%
same,Activity,[39],Active
same,Activity,[40],inactive
same,Activity in animals,[41],No activity
same,Activity,[4],inactive
same,Activity,[5],inactive
same,Activity in animals,[30],50%
same,Activity in animals,[31],75%
same,Toxicity,[34],Not toxic
same,Activity,[35],Active
